Measured values reported in paper PMC5916823 (Molecular cell, 2018).

Assays:
surface groove of MCL-1 = details: ref Kotschy et al., 2016; cited from earlier work
[1] = ref Kotschy et al., 2016; cited from earlier work
SEC = target: the molecule itself; test: SEC
BIM = type: binding, mouse; details: Mcl-1-deleted murine livers reconstituted by scAAV; MS in duplicate
How it was run: (§1)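 Mcl-1 floxed mice (6–8 weeks, mixed sex) received tail-vein scAAV-LP1-Cre (2×10^11 genome copies) plus GFP control or FLAG-MCL-1 (wild-type, OMM-only or Matrix-only isoform) vectors (5×10^10 copies). Two weeks later, liver mitochondria were isolated by differential centrifugation and a 70%/30% Percoll gradient. Anti-FLAG M2 IP was run in 0.5% NP40/Tris pH 7.5 for 90 min, with FLAG-peptide elution. Three livers were pooled per IP; MS was run in duplicate, Sequest, ~1% FDR.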

PUMA = type: binding, mouse; details: Mcl-1-deleted murine livers reconstituted by scAAV; MS in duplicate
How it was run: as §1

MCAD = type: binding, mouse; details: Mcl-1-deleted murine livers reconstituted by scAAV; MS in duplicate
How it was run: as §1

SCAD = type: binding, mouse; details: Mcl-1-deleted murine livers reconstituted by scAAV; MS in duplicate
How it was run: as §1

Cc1c(-c2c(-c3ccc(F)o3)sc3ncnc(O[C@H](Cc4ccccc4OCc4ccnn4CC(F)(F)F)C(=O)O)c23)ccc(OCCN2CCN(C)CC2)c1Cl [S63845]
Selectivity for MCL-1 (surface groove of MCL-1): selectively targets the surface groove of MCL-1 | Toxicity in treated mice [1]: lack of overt toxicity, including cardiotoxicity

B1: recombinant human VLCAD (aa 40-655), His-tagged (enzyme, UniProt P49748-1 40-655, looked up)
chain: YAGGAAQLALDKSDSHPSDALTRKKPAKAESKSFAVGMFKGQLTTDQVFPYPSVLNEEQTQFLKELVEPVSRFFEEVNDPAKNDALEMVEETTWQGLKELGAFGLQVPSELGGVGLCNTQYARLVEIVGMHDLGVGITLGAHQSIGFKGILLFGTKAQKEKYLPKLASGETVAAFCLTEPSSGSDAASIRTSAVPSPCGKYYTLNGSKLWISNGGLADIFTVFAKTPVTDPATGAVKEKITAFVVERGFGGITHGPPEKKMGIKASNTAEVFFDGVRVPSENVLGEVGSGFKVAMHILNNGRFGMAAALAGTMRGIIAKAVDHATNRTQFGEKIHNFGLIQEKLARMVMLQYVTESMAYMVSANMDQGATDFQIEAAISKIFGSEAAWKVTDECIQIMGGMGFMKEPGVERVLRDLRIFRIFEGTNDILRLFVALQGCMDKGKELSGLGSALKNPFGNAGLLLGEAGKQLRRRAGLGSGLSLSGLVHPELSRSGELAVRALEQFATVVEAKLIKHKKGIVNEQFLLQRLADGAIDLYAMVVVLSRASRSLSEGHPTAQHEKMLCDTWCIEAAARIREGMAALQSDPWQQELYRNFKSISKALVERGGVVTSNPLGF
stoichiometry N (SEC): 2

B2: FLAG-MCL-1: full-length protein, reconstituted into Mcl-1−/− murine livers (protein, UniProt P97287 1-331, looked up)
chain: MFGLRRNAVIGLNLYCGGASLGAGGGSPAGARLVAEEAKARREGGGEAALLPGARVVARPPPVGAEDPDVTASAERRLHKSPGLLAVPPEEMAASAAAAIVSPEEELDGCEPEAIGKRPAVLPLLERVSEAAKSSGADGSLPSTPPPPEEEEDDLYRQSLEIISRYLREQATGSKDSKPLGEAGAAGRRALETLRRVGDGVQRNHETAFQGMLRKLDIKNEGDVKSFSRVMVHVFKDGVTNWGRIVTLISFGAFVAKHLKSVNQESFIEPLAETITDVLVRTKRDWLVKQRGWDGFVEFFHVQDLEGGIRNVLLAFAGVAGVGAGLAYLIR
modifications: full-length FLAG tag
Interaction with BIM (FLAG pull-down) (BIM): pulled down native VLCAD and established physiologic interactors of MCL-1, such as BIM and PUMA | Interaction with PUMA (FLAG pull-down) (PUMA): pulled down native VLCAD and established physiologic interactors of MCL-1, such as BIM and PUMA | Interaction with MCAD (FLAG pull-down) (MCAD): not MCAD or SCAD | Interaction with SCAD (FLAG pull-down) (SCAD): not MCAD or SCAD

B3: FLAG-MCL-1^OMM: mutant MCL-1 construct with an internal FLAG tag that only generates the OMM isoform (protein)
chain: MFGLAANAVIGLNLYCGGASLGAGGGSPAGARLVAEEAKARREGGGEAALLPGARVVARPPPVGAEDPDVTASAERRLHKSPGLLAVPPEEMAASAAAAIVSPEEELDGCEPEAIGKRPAVLPLLERVSEAAKSSGADGSLPSTPPPPEEEEDDLYRQSLEIISRYLREQATGSKDSKPLGEAGAAGRRALETLRRVGDGVQRNHETAFQGMLRKLDIKNEGDVKSFSRVMVHVFKDGVTNWGRIVTLISFGAFVAKHLKSVNQESFIEPLAETITDVLVRTKRDWLVKQRGWDGFVEFFHVQDLEGGIRNVLLAFAGVAGVGAGLAYLIR
modifications: left off: FLAG, internal (at residue 134), kept
Interaction with BIM (FLAG pull-down) (BIM): BIM and PUMA were enriched | Interaction with PUMA (FLAG pull-down) (PUMA): BIM and PUMA were enriched
